These results are taken from ChEMBL document CHEMBL4627281, “A small molecule inhibitor of PCSK9 that antagonizes LDL receptor binding via interaction with a cryptic PCSK9 binding groove” (Bioorg Med Chem, 2020).

The source made the active and inactive calls. The rule behind the calls is not given here. Bounds are passed on as bounds.

Data set [1] can be described thus: AUClast in CD1 mouse at 0.4 mg/kg, iv administered as cassette dose measured upto 24 hrs by LC-MS/MS analysis. In kind it is ADME, organism-based. The arrangement: time < 24 hr, dose 0.4 mg/kg, route intravenous. The note with it: in vivo. An outline of the steps: (§1)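 Male CD1 mice (second cassette 28–29 g, 7–8 weeks) given one IV 5-in-1 cassette at 0.4 mg/kg per compound in 5% DMAC/5% Solutol HS15/90% saline. Blood (~20 µL) into K2EDTA from the facial vein at 0.083–24 h, terminal bleed by cardiac puncture under isoflurane. Blood diluted with deionised water, stored at −80 °C, analysed by positive-ESI mass spectrometry.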

Data set [2] in a line: Mean residence time (0 to infinity) in CD1 mouse at 0.4 mg/kg, iv administered as cassette dose measured upto 24 hrs by LC-MS analysis. In kind it is ADME, organism-based. The note with it: in vivo. An outline of the steps:
as §1

Data set [3] can be described thus: Terminal half life in CD1 mouse at 0.4 mg/kg, iv administered as cassette dose measured upto 24 hrs by LC-MS/MS analysis. Format: ADME, organism-based. The note with it: in vivo, read-out: beta t1/2 (converted). An outline of the steps: as §1
The target of data set [4] is Proto-oncogene tyrosine-protein kinase Src (Homo sapiens, UniProt P12931). The data set can be described thus: Inhibition of recombinant human full-length N-terminal GST-tagged SRC (1 to 536 residues) expressed in baculovirus expression system using FAM-labelled P4 peptide as substrate preincubated for 10 mins followed by substrate addition and measured after 1 hr in presence of ATP by fluorescence assay.

The nature of data set [5]: Clearance in CD1 mouse at 0.4 mg/kg, iv administered as cassette dose measured upto 24 hrs by LC-MS/MS analysis. In kind it is ADME, organism-based. Conditions: in vivo. In a few lines: as §1
Data set [6] addresses Mast/stem cell growth factor receptor Kit (Homo sapiens, UniProt P10721). Put plainly: Inhibition of recombinant human N-terminal GST-tagged c-Kit (544 to end residues) expressed in baculovirus infected Sf21 insect cells using FAM-labelled P22 peptide as substrate preincubated for 10 mins followed by substrate addition and measured after 1 hr in presence of ATP by fluorescence assay.

Data set [7] in a line: AUCinfinity in CD1 mouse at 0.4 mg/kg, iv administered as cassette dose measured upto 24 hrs by LC-MS/MS analysis. Format: ADME, organism-based. The arrangement: dose 0.4 mg/kg, route intravenous, time infinity. The note with it: in vivo. An outline of the steps:
as §1

Data set [8] is described as follows: Volume of distribution at steady state in CD1 mouse at 0.4 mg/kg, iv administered as cassette dose measured upto 24 hrs by LC-MS/MS analysis. The note with it: in vivo, read-out: Vdss. In kind it is ADME, organism-based. In a few lines:
as §1

In a further data set the target is PCSK9/LDLR (Homo sapiens, UniProt Q8NBP7). Put plainly: Inhibition of recombinant human His-tagged PCSK9 interaction with recombinant LDLR AB domain (unknown origin) measured after 3 hrs by horseradish peroxidase-coupled TMB substrate based spectrophotometry. In kind it is protein assay. In a few lines:
(§2)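 ELISA plates pre-coated with LDLR-EGF-AB domain. Compounds serially diluted from 10 mM DMSO stocks in reaction buffer, with 7 ng His-tagged human PCSK9 added, 3 h at room temperature with shaking. Binding detected with biotinylated anti-His antibody (1 h), then HRP-streptavidin (20 min), then substrate (15 min); absorbance read at 450/540 nm. IC50 taken from the % inhibition curve.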

Data set [9] concerns the target Tyrosine-protein kinase ABL1 (Homo sapiens, UniProt P00519). Put plainly: Inhibition of recombinant human N-terminal His-tagged Abl (2 to 1130 residues) expressed in baculovirus expression system using FAM-labelled P2 peptide as substrate preincubated for 10 mins followed by substrate addition and measured after 1 hr in presence of ATP by fluorescence assay.
The target of data set [10] is Platelet-derived growth factor receptor beta (Homo sapiens, UniProt P09619). The data set can be described thus: Inhibition of recombinant human N-terminal GST-tagged PDGFRbeta cytoplasmic domain (557 to 1106 residues) expressed in baculovirus expression system using FAM-labelled P22 peptide as substrate preincubated for 10 mins followed by substrate addition and measured after 1 hr in presence of ATP by fluorescence assay.

Data set [11] has as its system PCSK9/LDLR (Homo sapiens), Q8NBP7+P01130 [D374Y]. The data set can be described thus: Inhibition of PCSK9 D374Y mutant (unknown origin) and LDLR protein-protein interaction in human HepG2 cells assessed as increase in Bodipy FL-labelled LDL uptake at 0.1 or 1 uM preincubated for 16 hrs followed by Bodipy FL-labelled LDL addition and measured after 4 hrs by fluorescence assay. Format: cell-based. In a few lines: (§3)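 HepG2 cells seeded at 2 × 10^5 cells/mL and attached overnight, then incubated 16 h with PCSK9-D374Y (2 μg/mL) plus compound (0.1 or 1 µM). Medium replaced with 10 μg/mL Bodipy FL LDL for 4 h. Cells washed with warm PBS; fluorescence read at ex 485/em 530 nm. Mean ± S.D.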

Data set [12] has as its target PCSK9/LDLR (Homo sapiens) (UniProt Q8NBP7+P01130). Put plainly: Inhibition of recombinant human His-tagged PCSK9 interaction with recombinant LDLR AB domain (unknown origin) at higher concentration measured after 3 hrs by horseradish peroxidase-coupled TMB substrate based spectrophotometry relative to control. In kind it is protein assay. In a few lines: as §2
Data set [13] relates to PCSK9/LDLR (Homo sapiens), Q8NBP7+P01130 [D374Y]. Put plainly: Inhibition of PCSK9 D374Y mutant (unknown origin) and LDLR protein-protein interaction in human HepG2 cells assessed as increase in Bodipy FL-labelled LDL uptake preincubated for 16 hrs followed by Bodipy FL-labelled LDL addition and measured after 4 hrs by fluorescence assay. In kind it is cell-based. In a few lines: as §3

Sequence of PCSK9/LDLR (Q8NBP7 31-152 limits assumed): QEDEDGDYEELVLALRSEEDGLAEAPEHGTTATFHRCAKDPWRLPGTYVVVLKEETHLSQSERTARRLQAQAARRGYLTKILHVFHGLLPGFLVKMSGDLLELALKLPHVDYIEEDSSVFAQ
Sequence of PCSK9/LDLR (Q8NBP7 153-692 limits assumed): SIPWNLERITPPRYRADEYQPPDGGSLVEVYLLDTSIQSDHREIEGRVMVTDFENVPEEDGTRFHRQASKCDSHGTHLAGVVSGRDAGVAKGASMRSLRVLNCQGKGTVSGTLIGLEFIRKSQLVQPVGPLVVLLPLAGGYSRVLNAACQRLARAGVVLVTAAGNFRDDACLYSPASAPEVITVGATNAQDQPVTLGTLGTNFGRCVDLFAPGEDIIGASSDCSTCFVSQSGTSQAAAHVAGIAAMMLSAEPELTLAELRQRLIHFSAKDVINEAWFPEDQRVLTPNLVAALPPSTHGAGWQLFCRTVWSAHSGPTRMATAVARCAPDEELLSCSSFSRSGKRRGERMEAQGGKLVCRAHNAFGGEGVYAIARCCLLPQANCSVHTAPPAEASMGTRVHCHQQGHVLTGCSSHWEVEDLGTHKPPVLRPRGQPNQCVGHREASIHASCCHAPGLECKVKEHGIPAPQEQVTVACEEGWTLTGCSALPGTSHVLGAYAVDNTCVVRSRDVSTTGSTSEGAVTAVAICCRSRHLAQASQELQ
Sequence of PCSK9/LDLR (P01130 22-860 partner limits assumed): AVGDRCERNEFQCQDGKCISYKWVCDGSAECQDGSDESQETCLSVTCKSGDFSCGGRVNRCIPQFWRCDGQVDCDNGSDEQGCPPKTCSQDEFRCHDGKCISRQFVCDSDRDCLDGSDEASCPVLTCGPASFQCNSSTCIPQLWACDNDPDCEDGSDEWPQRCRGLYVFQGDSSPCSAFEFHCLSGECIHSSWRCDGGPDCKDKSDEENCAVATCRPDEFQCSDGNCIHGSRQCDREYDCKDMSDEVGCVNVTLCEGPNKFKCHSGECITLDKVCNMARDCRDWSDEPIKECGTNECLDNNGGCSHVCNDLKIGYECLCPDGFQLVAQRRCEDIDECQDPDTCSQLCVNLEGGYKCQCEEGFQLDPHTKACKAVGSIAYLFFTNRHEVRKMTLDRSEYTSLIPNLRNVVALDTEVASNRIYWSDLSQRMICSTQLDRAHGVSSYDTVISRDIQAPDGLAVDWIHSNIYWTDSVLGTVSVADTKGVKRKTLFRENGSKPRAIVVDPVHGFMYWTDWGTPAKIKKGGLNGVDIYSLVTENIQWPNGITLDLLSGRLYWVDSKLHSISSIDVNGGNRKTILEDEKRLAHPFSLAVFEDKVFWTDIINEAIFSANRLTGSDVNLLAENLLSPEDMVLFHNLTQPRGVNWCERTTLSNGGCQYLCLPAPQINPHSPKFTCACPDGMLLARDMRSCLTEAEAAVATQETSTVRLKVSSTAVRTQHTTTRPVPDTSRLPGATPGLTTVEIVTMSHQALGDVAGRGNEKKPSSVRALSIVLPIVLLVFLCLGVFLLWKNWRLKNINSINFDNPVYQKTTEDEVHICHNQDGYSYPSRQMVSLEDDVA
Sequence of Tyrosine-protein kinase ABL1 (P00519 whole entry, the tested form may be a part): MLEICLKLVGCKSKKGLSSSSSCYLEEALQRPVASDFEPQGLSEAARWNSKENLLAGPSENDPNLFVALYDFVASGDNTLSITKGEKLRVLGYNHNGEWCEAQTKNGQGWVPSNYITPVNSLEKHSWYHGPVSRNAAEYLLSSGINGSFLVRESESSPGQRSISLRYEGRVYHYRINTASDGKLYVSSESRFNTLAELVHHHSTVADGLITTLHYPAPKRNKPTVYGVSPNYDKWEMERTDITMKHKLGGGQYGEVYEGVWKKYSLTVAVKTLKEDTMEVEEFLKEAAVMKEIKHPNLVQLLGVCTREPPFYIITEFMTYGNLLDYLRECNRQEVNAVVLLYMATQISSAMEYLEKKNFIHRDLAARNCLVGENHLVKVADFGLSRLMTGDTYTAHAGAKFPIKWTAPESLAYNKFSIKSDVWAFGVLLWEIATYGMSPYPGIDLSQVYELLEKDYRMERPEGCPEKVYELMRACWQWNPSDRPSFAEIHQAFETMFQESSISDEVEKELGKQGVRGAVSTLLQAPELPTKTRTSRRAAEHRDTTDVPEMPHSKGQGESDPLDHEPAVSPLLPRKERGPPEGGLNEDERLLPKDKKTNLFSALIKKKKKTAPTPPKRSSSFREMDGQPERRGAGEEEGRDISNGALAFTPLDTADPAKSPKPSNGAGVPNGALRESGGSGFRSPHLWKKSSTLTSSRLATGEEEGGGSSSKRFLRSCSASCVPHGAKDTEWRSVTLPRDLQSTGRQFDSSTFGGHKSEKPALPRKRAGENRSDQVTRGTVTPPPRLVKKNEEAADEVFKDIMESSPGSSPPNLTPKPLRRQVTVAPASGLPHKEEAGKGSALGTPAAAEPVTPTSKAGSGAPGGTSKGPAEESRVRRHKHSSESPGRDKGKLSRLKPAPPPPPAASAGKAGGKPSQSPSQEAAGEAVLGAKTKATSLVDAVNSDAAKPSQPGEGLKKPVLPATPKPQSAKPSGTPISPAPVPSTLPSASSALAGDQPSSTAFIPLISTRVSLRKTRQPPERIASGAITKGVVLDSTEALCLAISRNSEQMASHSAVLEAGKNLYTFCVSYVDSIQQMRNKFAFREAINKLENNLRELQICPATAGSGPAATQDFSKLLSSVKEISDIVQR
Sequence of PCSK9/LDLR (Homo sapiens) (P01130 22-860 partner limits assumed): as the sequence (P01130 22-860 partner limits assumed) above
Sequence of PCSK9/LDLR (Homo sapiens) (Q8NBP7 31-152 limits assumed): as the sequence (Q8NBP7 31-152 limits assumed) above
Sequence of PCSK9/LDLR (Homo sapiens) (Q8NBP7 153-692 limits assumed): as the sequence (Q8NBP7 153-692 limits assumed) above
Sequence of Platelet-derived growth factor receptor beta (P09619 whole entry, the tested form may be a part): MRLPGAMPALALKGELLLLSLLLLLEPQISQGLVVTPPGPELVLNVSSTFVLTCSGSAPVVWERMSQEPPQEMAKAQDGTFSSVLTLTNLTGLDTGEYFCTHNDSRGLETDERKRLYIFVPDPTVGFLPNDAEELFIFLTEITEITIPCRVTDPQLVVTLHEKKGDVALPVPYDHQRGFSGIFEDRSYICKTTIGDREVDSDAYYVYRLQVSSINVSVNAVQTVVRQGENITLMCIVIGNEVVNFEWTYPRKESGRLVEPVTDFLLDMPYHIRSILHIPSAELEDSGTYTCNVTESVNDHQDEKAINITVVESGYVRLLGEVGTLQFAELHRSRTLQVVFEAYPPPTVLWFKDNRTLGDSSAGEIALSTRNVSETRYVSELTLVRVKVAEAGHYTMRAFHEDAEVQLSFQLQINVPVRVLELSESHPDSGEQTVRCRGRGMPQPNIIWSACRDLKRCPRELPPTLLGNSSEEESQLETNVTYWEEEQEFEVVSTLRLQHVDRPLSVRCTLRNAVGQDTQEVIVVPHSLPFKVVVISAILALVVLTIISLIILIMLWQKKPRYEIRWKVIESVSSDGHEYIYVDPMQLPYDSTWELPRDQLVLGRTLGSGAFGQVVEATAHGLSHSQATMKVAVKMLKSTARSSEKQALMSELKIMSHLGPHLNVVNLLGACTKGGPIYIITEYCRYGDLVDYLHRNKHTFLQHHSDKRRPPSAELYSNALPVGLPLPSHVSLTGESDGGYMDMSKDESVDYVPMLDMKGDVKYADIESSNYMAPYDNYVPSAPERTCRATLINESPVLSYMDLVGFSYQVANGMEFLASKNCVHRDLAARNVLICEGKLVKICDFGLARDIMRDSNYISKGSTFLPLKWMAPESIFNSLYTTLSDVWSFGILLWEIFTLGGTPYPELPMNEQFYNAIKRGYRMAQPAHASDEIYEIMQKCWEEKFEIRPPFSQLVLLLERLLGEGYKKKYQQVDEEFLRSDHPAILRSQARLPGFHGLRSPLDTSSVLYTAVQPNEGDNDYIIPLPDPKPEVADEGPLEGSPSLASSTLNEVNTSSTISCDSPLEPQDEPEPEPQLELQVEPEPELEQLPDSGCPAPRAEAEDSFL

A word on the AUC(0-t): it is the area under the concentration-time curve up to a stated or last time point. As usually defined, the MRT inf is the average time that molecules of a dose stay in the body. The IC50 is the concentration that gives 50% inhibition. One may read the clearance as the volume of plasma or blood freed of the substance per unit of time. High values mean efficient removal, low ones inefficient removal. As usually defined, the AUC(0-inf) is the area under the concentration-time curve extrapolated to infinity. The low end stands for less exposure, the high end for more exposure. Compound `Cc1cn(-c2cc(CN3CCC[C@H](N)C3)cc(NC(=O)c3ccc(C)c(Nc4nccc(-c5ccc(F)cc5)n4)c3)c2)cn1` displayed an AUC(0-t) at 24 h in data set [1] of 243 ng·h/mL. This compound also yielded an MRT inf in data set [2] of 10.4 h. Also, the half-life in [3] is 648 min. Further, the IC50 in data set [4] was over 10 µM; in data set [6] it was 1960 nM; at PCSK9/LDLR it was 428 nM; in data set [9] it was over 10 µM; in data set [10], 2.04 µM. Also, the clearance in data set [5] is 23.5 mL/min/kg. The same compound had an AUC(0-inf) in data set [7] of 297 ng·h/mL. Further, the Vd in data set [8] turned out to be 13.3 L/kg.

The compound `Cc1cn(-c2cc(NC(=O)c3ccc(C)c(Nc4nccc(-c5ccccc5)n4)c3)cc(N3CCNCC3)c2)cn1` had an AUC(0-t) at 24 h in data set [1] of 116 ng·h/mL. In data set [2], this compound had an MRT inf of 1.19 h. In addition, the half-life in [3] is 98.4 min. Besides, the IC50 in [4] is 4.36 µM; in data set [6] it was 1490 nM; on PCSK9/LDLR, 491 nM; in data set [10] it was 1.51 µM. The compound further gave a clearance in data set [5] of 52.5 mL/min/kg. In data set [7], the AUC(0-inf) was found to be 127 ng·h/mL. Also, the Vd in data set [8] is 3.74 L/kg.

In data set [1], `Cc1cn(-c2cc(NC(=O)c3ccc(C)c(Oc4ccccc4)c3)cc(N3CCN(C)CC3)c2)cn1` gave an AUC(0-t) at 24 h of 338 ng·h/mL. This compound also displayed an MRT inf in data set [2] of 8.98 h. For the same compound, the half-life in data set [3] was 442 min. The inhibition entry in data set [11] was “inactive”. Further, the IC50 is over 10 µM in data set [4]; over 10000 nM in [6]; 759 nM at PCSK9/LDLR; over 10 µM in [9]; 7.66 µM in data set [10]. The compound also gave a clearance in [5] of 17.5 mL/min/kg. The AUC(0-inf) in data set [7] amounted to 384 ng·h/mL. In addition, the Vd in [8] is 9.26 L/kg. Also, the Imax in data set [12] amounted to 20%.

In data set [1], `Cc1cn(-c2cc(CN3CCN(C)CC3)cc(NC(=O)c3ccc(C)c(Nc4nccc(-c5ccccc5)n4)c3)c2)cn1` yielded an AUC(0-t) at 24 h of 166 ng·h/mL. The MRT inf in [2] stood at 2.66 h. The half-life in data set [3] is 197 min. The IC50 in data set [4] was over 10 µM; in [6] it was 2570 nM; on PCSK9/LDLR, 714 nM; in data set [9], over 10 µM; in data set [10], 5.42 µM. The compound also showed a clearance in data set [5] of 35.7 mL/min/kg. This compound displayed an AUC(0-inf) in data set [7] of 187 ng·h/mL. The Vd in data set [8] turned out to be 5.65 L/kg.

As for `Cc1cn(-c2cc(CCS(N)(=O)=O)cc(NC(=O)c3ccc(C)c(Nc4nccc(-c5ccccc5)n4)c3)c2)cn1`, in data set [1], the AUC(0-t) at 24 h is 58.5 ng·h/mL. In data set [2], this compound returned an MRT inf of 0.239 h. Besides, the half-life in [3] was 13 min. In addition, the IC50 was over 10 µM in [4]; 6000 nM in data set [6]; 13400 nM at PCSK9/LDLR; over 10 µM in [9]; over 10 µM in [10]. Moreover, the clearance in data set [5] was 110 mL/min/kg. In data set [7], this compound yielded an AUC(0-inf) of 63.7 ng·h/mL. In addition, the Vd in data set [8] stood at 1.72 L/kg.

With `Cc1cn(-c2cc(NC(=O)c3ccc(C)c(Nc4nccc(-c5ccccc5)n4)c3)cc(N3CCN(C)CC3)c2)cn1`, the AUC(0-t) at 24 h in data set [1] was 189 ng·h/mL. In [2], the MRT inf worked out at 2.16 h. In data set [3], the half-life was 133 min. The IC50 in [4] was over 10 µM; in [6], 2880 nM; on PCSK9/LDLR, 758 nM; in [9] it was over 10 µM; in [10], over 10 µM. In [5], this compound gave a clearance of 32.8 mL/min/kg. Further, the AUC(0-inf) in data set [7] is 204 ng·h/mL. Moreover, the Vd in data set [8] was 4.3 L/kg. Moreover, the inhibition result in data set [13] is “Dose-dependent effect”. Further, the Imax in data set [12] is over 35%.

In turn, `Cc1cn(-c2cc(NC(=O)c3ccc(C)c(Oc4cccc5ccncc45)c3)cc(N3CCN(C)CC3)c2)cn1` yielded an AUC(0-t) at 24 h in data set [1] of 128 ng·h/mL. Further, the MRT inf in [2] stood at 2.3 h. Also, in data set [3], the half-life was 166 min. The IC50 in [4] is 2.61 to 2.62 µM; in data set [6], 227 nM; on PCSK9/LDLR, 78 nM; in data set [9] it was over 10 µM; in data set [10] it was 3.29 µM. The same compound showed a clearance in data set [5] of 50.8 mL/min/kg. In addition, the total exposure AUC(0-inf) in data set [7] was 133 ng·h/mL. For the same compound, in data set [8], the Vd worked out at 6.7 L/kg. Besides, the inhibition entry in data set [13] is “Dose-dependent effect”. The Imax in data set [12] is over 35%.

Compound `Cc1cn(-c2cc(NC(=O)c3ccc(C)c(C(=O)c4cccc(C#N)c4)c3)cc(N3CCN(C)CC3)c2)cn1` registered an AUC(0-t) at 24 h in data set [1] of 78 ng·h/mL. This compound had an MRT inf in [2] of 0.96 h. Also, the half-life in [3] is 65.4 min. Further, the IC50 in data set [4] was over 10 µM; in [6] it was over 10000 nM; on PCSK9/LDLR it was 2130 nM; in data set [9] it was over 10 µM; in [10], over 10 µM. In addition, the clearance in data set [5] was 81 mL/min/kg. In [7], this compound gave an AUC(0-inf) of 83 ng·h/mL. Moreover, in data set [8], the Vd was 4.7 L/kg.

In the case of `Cc1cn(-c2cc(NC(=O)c3ccc(C)c(Oc4ccccc4)c3)cc(C(F)(F)F)c2)cn1`, in data set [1], the AUC(0-t) at 24 h turned out to be 508 ng·h/mL. In [2], this compound showed an MRT inf of 2.27 h. The half-life in data set [3] was 129 min. For the same compound, the IC50 in data set [4] is over 10 µM; in data set [6] it was 618 nM; at PCSK9/LDLR it was 13400 nM; in data set [9], over 10 µM; in data set [10], over 10 µM. The clearance in data set [5] was 12.5 mL/min/kg. The AUC(0-inf) in [7] stood at 541 ng·h/mL. Further, the Vd in [8] turned out to be 1.69 L/kg.
